Experimental data pooled from the literature.
Each line is one published result; the experiments were not run side by side.
Target: TGF-beta receptor type-2 (TGFBR2, Homo sapiens, UniProt P37173)

With `COc1cc(Cl)c(C(=O)N[C@@H](CN[C@H]2CC[C@@H](N)CC2)Cc2ccc(C#N)cc2)cc1-c1ccc(CN[C@H](C)c2ccc(C)cc2)o1` the remaining activity was 94% (enzyme activity, inhibitor; 1 µM).
`NS(=O)(=O)c1cc(NC(=O)Cc2ccccc2)ccc1Oc1cccc(Cl)c1` gave a remaining binding of 87% (cell-free assay, competition with immobilised ligand; 1 µM).
The remaining signal of `Cc1ccc(Nc2nccc(N(C)c3ccc4c(C)n(C)nc4c3)n2)cc1S(N)(=O)=O` is reported as 100% (cell-free assay; 0.5 µM).
`CC(C)(C)c1nc(-c2cccc(NS(=O)(=O)c3c(F)cccc3F)c2F)c(-c2ccnc(N)n2)s1` gave a remaining activity of 42% (enzyme activity, inhibitor, radiometric; 1 µM).
`CNC(=O)c1cc(Oc2ccc(NC(=O)Nc3ccc(Cl)c(C(F)(F)F)c3)cc2)ccn1` gave a remaining signal of 99.9% (cell-free assay; 0.5 µM).
With `C[C@@H](c1cccc(C#N)c1)n1cc(Cl)cc(C(N)=O)c1=N` the remaining binding was 100% (cell-free assay, competition with immobilised ligand; 1 µM).
`CN1CC(Oc2cnc(C#N)cc2-c2ccn3nc(NC(=O)C4CC4)cc3c2)C1` gave an inhibition of 11% (enzyme activity, inhibitor; 1 µM).
With `O=C(Nc1cnn(-c2csc(C(=O)NC3COC3)c2)c1)Nc1ccccc1Cl` the remaining activity was 113% (enzyme activity, inhibitor; 5 µM).
The remaining signal of `O=C1Nc2ccc(Cl)cc2C1=Cc1cc(Cl)c(O)c(Cl)c1` is reported as 94.9% (cell-free assay; 0.5 µM).
For `Cc1nc(C2CCN(C(=O)c3ccc(OC(F)(F)F)cc3N)CC2)c2ncc(N3CCN(C)CC3)cc2n1`, the remaining binding was 93% (cell-free assay, competition with immobilised ligand; 1 µM).
The remaining signal of `c1ccc(-c2[nH]ncc2-c2ccnc3ccccc23)nc1` is reported as 109% (cell-free assay; 0.5 µM).
`Cc1nc(N2CC[C@@H](O)C2)ncc1-c1cc(C(F)(F)F)cc2[nH]ncc12` gave a remaining binding of 99% (cell-free assay, competition with immobilised ligand; 1 µM).
